Data as given in ChEMBL document CHEMBL2429791, “Preparation of asymmetric urea derivatives that target prostate-specific membrane antigen for SPECT imaging” (J Med Chem, 2013).

Tests used:
Kidney [1] = experiment: Drug excretion in C.B.-17/Icr […] Jcl mouse kidney xenografted with human LNCAP and PC3 cells at 25.9 MBq, iv; assay type: ADME, organism-based; conditions: in vivo
[2] = Distribution coefficient, log D of the compound; assay type: physicochemical; conditions: octanol/water
Kidney [3] = experiment: Biodistribution in kidney of C.B.-17/Icr +/+ Jcl mouse xenografted with human LNCAP and PC3 cells at 25.9 MBq, iv after 30 mins in presence of 2-PMPA; assay type: ADME, organism-based; conditions: in vivo, 0.5 h
How it was run: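 Blocking study: ¹²⁵I-labelled tracer coinjected iv by tail vein with 2-PMPA (50 mg/kg) in LNCaP/PC-3 xenograft-bearing mice (22–24 g). Mice decapitated 30 min after injection; tissues weighed and counted; uptake as %ID/g.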

Nucleic Acid [4] = experiment: Ratio of drug level in human PC3 cells xenografted in C.B.-17/Icr +/+ Jcl mouse to muscle of C.B.-17/Icr +/+ Jcl mouse xenografted with human LNCAP and PC3 cells at 25.9 MBq, iv after 6 hrs; assay type: ADME, organism-based; conditions: in vivo
How it was run: (§1)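 Mice (22–24 g) carried PC-3 (right shoulder) and LNCaP (left shoulder) tumors, raised by injecting 1–5 × 10⁶ cells in 1:1 PBS/Matrigel and used at about 5–10 mm diameter. [¹²⁵I]-tracer was given via the tail vein, n=4 per time point, and mice were decapitated at 2 min, 30 min, 1, 3 or 6 h. Tissues were weighed and γ-counted as %ID/g. Tumor/blood and tumor/muscle ratios were taken from %ID/g, mean ± SD.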

Nucleic Acid [5] = experiment: Ratio of drug level in human LNCAP cells to human PC3 cells xenografted in C.B.-17/Icr […] Jcl mouse at 25.9 MBq, iv after 6 hrs; assay type: ADME, organism-based; conditions: in vivo
Thyroid gland = experiment: Biodistribution in thyroid of C.B.-17/Icr +/+ Jcl mouse xenografted with human LNCAP and PC3 cells at 25.9 MBq, iv after 6 hrs; assay type: ADME, organism-based; conditions: in vivo
How it was run: (§2)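 Radioiodinated (¹²⁵I) tracer given by tail-vein injection to mice bearing LNCaP (left shoulder) and PC-3 (right shoulder) xenografts, 22–24 g, grown to about 5–10 mm. Groups of n=4 were decapitated at 2 min, 30 min, 1 h, 3 h or 6 h. Tissues were weighed and counted, and uptake was expressed as %ID/g (mean ± SD).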

PC-3 [6] = experiment: Biodistribution in PC3 cells in C.B.-17/Icr +/+ Jcl mouse xenografted with human LNCAP and PC3 cells at 25.9 MBq, iv after 6 hrs; assay type: ADME, organism-based; conditions: in vivo
How it was run: (§3)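 ¹²⁵I-labelled tracer given iv by tail vein to mice (22–24 g) bearing LNCaP (left shoulder) and PC-3 (right shoulder) xenografts of about 5–10 mm, grown from 1–5 × 10⁶ cells in 1:1 Matrigel. n=4 per time point; decapitated at 2 min, 30 min, 1, 3, 6 h. Tissues weighed and counted; uptake as %ID/g, mean ± SD.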

Kidney [7] = experiment: Biodistribution in kidney of C.B.-17/Icr […] Jcl mouse xenografted with human LNCAP and PC3 cells at 25.9 MBq, iv after 6 hrs; assay type: ADME, organism-based; conditions: in vivo; how it was run: as §3
[8] = Ratio of drug level in human LNCAP cells xenografted in C.B.-17/Icr +/+ Jcl mouse to blood of C.B.-17/Icr +/+ Jcl mouse xenografted with human LNCAP and PC3 cells at 25.9 MBq, iv after 3 hrs; assay type: ADME, organism-based; conditions: LNCAP tumour xenograft relative to blood
How it was run: (§4)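 Tumor-to-blood and tumor-to-muscle ratios were calculated from %ID/g values in ¹²⁵I-tracer biodistribution in LNCaP/PC-3 xenografted mice. Tail-vein dosing, n=4 per time point, sacrifice at 2 min, 30 min, 1, 3 or 6 h.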

Spleen = experiment: Biodistribution in spleen of C.B.-17/Icr +/+ Jcl mouse xenografted with human LNCAP and PC3 cells at 25.9 MBq, iv after 3 hrs; assay type: ADME, organism-based; conditions: in vivo; how it was run: as §2
Kidney [9] = experiment: Biodistribution in kidney of C.B.-17/Icr […] Jcl mouse xenografted with human LNCAP and PC3 cells at 25.9 MBq, iv after 3 hrs; assay type: ADME, organism-based; conditions: in vivo; how it was run: as §3
Nucleic Acid [10] = experiment: Ratio of drug level in human PC3 cells xenografted in C.B.-17/Icr +/+ Jcl mouse to muscle of C.B.-17/Icr +/+ Jcl mouse xenografted with human LNCAP and PC3 cells at 25.9 MBq, iv after 1 hr; assay type: ADME, organism-based; conditions: in vivo; how it was run: as §1
Nucleic Acid [11] = experiment: Ratio of drug level in human LNCAP cells xenografted in C.B.-17/Icr +/+ Jcl mouse to muscle of C.B.-17/Icr +/+ Jcl mouse xenografted with human LNCAP and PC3 cells at 25.9 MBq, iv after 1 hr; assay type: ADME, organism-based; conditions: in vivo; how it was run: as §4
[12] = Ratio of drug level in human PC3 cells xenografted in C.B.-17/Icr +/+ Jcl mouse to blood of C.B.-17/Icr +/+ Jcl mouse xenografted with human LNCAP and PC3 cells at 25.9 MBq, iv after 1 hr; assay type: ADME, organism-based; conditions: PC3 tumour xenograft relative to blood; how it was run: as §1
Lung = experiment: Biodistribution in lung of C.B.-17/Icr +/+ Jcl mouse xenografted with human LNCAP and PC3 cells at 25.9 MBq, iv after 1 hr; assay type: ADME, organism-based; conditions: in vivo; how it was run: as §2
[13] = Ratio of drug level in human PC3 cells xenografted in C.B.-17/Icr +/+ Jcl mouse to blood of C.B.-17/Icr +/+ Jcl mouse xenografted with human LNCAP and PC3 cells at 25.9 MBq, iv after 30 mins; assay type: ADME, organism-based; conditions: PC3 tumour xenograft relative to blood; how it was run: as §1
Muscle tissue = experiment: Biodistribution in muscle of C.B.-17/Icr +/+ Jcl mouse xenografted with human LNCAP and PC3 cells at 25.9 MBq, iv after 30 mins; assay type: ADME, organism-based; conditions: in vivo, 0.5 h; how it was run: as §2
Stomach [14] = experiment: Biodistribution in stomach of C.B.-17/Icr +/+ Jcl mouse xenografted with human LNCAP and PC3 cells at 25.9 MBq, iv after 30 mins; assay type: ADME, organism-based; conditions: in vivo, 0.5 h; how it was run: as §2
Nucleic Acid [15] = experiment: Ratio of drug level in human LNCAP cells xenografted in C.B.-17/Icr +/+ Jcl mouse to muscle of C.B.-17/Icr +/+ Jcl mouse xenografted with human LNCAP and PC3 cells at 25.9 MBq, iv after 2 mins; assay type: ADME, organism-based; conditions: in vivo; how it was run: as §4
Nucleic Acid [16] = experiment: Ratio of drug level in human LNCAP cells to human PC3 cells xenografted in C.B.-17/Icr […] Jcl mouse at 25.9 MBq, iv after 2 mins; assay type: ADME, organism-based; conditions: in vivo
PC-3 [17] = experiment: Biodistribution in PC3 cells in C.B.-17/Icr +/+ Jcl mouse xenografted with human LNCAP and PC3 cells at 25.9 MBq, iv after 2 mins; assay type: ADME, organism-based; conditions: in vivo; how it was run: as §3
Intestine = experiment: Biodistribution in intestine of C.B.-17/Icr +/+ Jcl mouse xenografted with human LNCAP and PC3 cells at 25.9 MBq, iv after 2 mins; assay type: ADME, organism-based; conditions: in vivo; how it was run: as §3
Stomach [18] = experiment: Biodistribution in stomach of C.B.-17/Icr +/+ Jcl mouse xenografted with human LNCAP and PC3 cells at 25.9 MBq, iv after 2 mins; assay type: ADME, organism-based; conditions: in vivo; how it was run: as §2

Drug excretion (Kidney [1]): Active
logD [2]: -1.97
Drug uptake (Kidney [3]): Not Active
Ratio (Nucleic Acid [4]): 2.1
Ratio (Nucleic Acid [5]): 36.8
Drug uptake (Thyroid gland): 0.02 %ID
Drug uptake (PC-3 [6]): 0.2 % ID/g
Drug uptake (Kidney [7]): 97.1 % ID/g
Kp at 3 h [8]: 13.8
Drug uptake (Spleen): 16.1 % ID/g
Drug uptake (Kidney [9]): 110 % ID/g
Ratio (Nucleic Acid [10]): 1.6
Ratio (Nucleic Acid [11]): 15.5
Kp at 1 h [12]: 0.7
Drug uptake (Lung): 2.5 % ID/g
Kp at 0.5 h [13]: 0.7
Drug uptake (Muscle tissue): 0.6 % ID/g
Drug uptake (Stomach [14]): 2.2 %ID
Ratio (Nucleic Acid [15]): 2.9
Ratio (Nucleic Acid [16]): 1.5
Drug uptake (PC-3 [17]): 2.7 % ID/g
Drug uptake (Intestine): 3.6 % ID/g
Drug uptake (Stomach [18]): 0.7 %ID/g
SMILES: O=C(O)CC[C@H](NC(=O)N[C@@H](CSC1CC(=O)N(CCCC[C@H](NC(=O)CNC(=O)c2cccc([125I])c2)C(=O)O)C1=O)C(=O)O)C(=O)O (stereo partly drawn)
